# According to ChEMBL document CHEMBL1125520, “Improved brain delivery of AZT using a glycosyl phosphotriester prodrug” (1992):
# What was measured:
# Mus musculus [1] = assay: In Vivo detection in Mice brains after oral administration of 41.63 mg/kg detected in the form of AZT after 0.5 hr; type: functional
# Mus musculus [2] = assay: In Vivo detection in Mice plasma after oral administration of 41.63 mg/kg detected in the form of AZT phosphodiester 2 after 8 hr; type: functional, organism-based; set-up: dose 41.63 mg/kg
# Mus musculus [3] = assay: In Vivo detection in Mice brains after oral administration of 41.63 mg/kg detected in the form of AZT after 24 hr; type: functional
# Mus musculus [4] = assay: In Vivo detection in Mice plasma after oral administration of 41.63 mg/kg detected in the form of AZT phosphodiester 2 after 1 hr; type: functional, organism-based; set-up: dose 41.63 mg/kg
# Mus musculus [5] = assay: In Vivo detection in Mice brains after oral administration of 41.63 mg/kg detected in the form of AZT 5`-P after 1 hr; type: functional
# Mus musculus [6] = assay: In Vivo detection in Mice brains after oral administration of 41.63 mg/kg detected in the form of AZT phosphodiester 2 after 8 hr; type: functional
# Mus musculus [7] = assay: In Vivo detection in Mice plasma after oral administration of 41.63 mg/kg detected in the form of AZT after 4 hr; type: functional, organism-based; set-up: dose 41.63 mg/kg
# Mus musculus [8] = assay: In Vivo detection in Mice plasma after oral administration of 41.63 mg/kg detected in the form of AZT phosphodiester 2 after 48 hr; type: functional, organism-based; set-up: dose 41.63 mg/kg
# Mus musculus [9] = assay: In Vivo detection in Mice brains after oral administration of 41.63 mg/kg detected in the form of AZT after 8 hr; type: functional
# Mus musculus [10] = assay: In Vivo detection of total AZT in Mice brains after oral administration of 41.63 mg/kg after 24 hr; type: functional
# Method in brief: (§1)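 Male Swiss mice (18–20 g) dosed orally with a 3 mM solution in […] vehicle; decapitated at 0.5–48 h. Brains were homogenized in acetonitrile-water (3:1), centrifuged at 6000g for 40 min at 4 °C, lyophilized, redissolved in water and filtered (0.45 µm). Reversed-phase C18 column-switching HPLC with diode-array detection; standard spiking; vehicle-fed controls. Three mice per point, triplicates.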
# Mus musculus [11] = assay: In Vivo detection in Mice brains after oral administration of 41.63 mg/kg detected in the form of AZT phosphodiester 2 after 1 hr; type: functional
# Mus musculus [12] = assay: In Vivo detection in Mice plasma after oral administration of 41.63 mg/kg detected in the form of AZT 5`-P after 24 hr; type: functional, organism-based; set-up: dose 41.63 mg/kg
# Mus musculus [13] = assay: In Vivo detection of total AZT in Mice brains after oral administration of 41.63 mg/kg after 2 hr; type: functional; method in brief: as §1
# Mus musculus [14] = assay: In Vivo detection in Mice plasma after oral administration of 41.63 mg/kg detected in the form of AZT 5`-P after 48 hr; type: functional, organism-based; set-up: dose 41.63 mg/kg
# Mus musculus [15] = assay: In Vivo detection in Mice brains after oral administration of 41.63 mg/kg detected in the form of AZT 5`-P after 48 hr; type: functional
# Mus musculus [16] = assay: In Vivo detection of total AZT in Mice plasma after oral administration of 41.63 mg/kg after 2 hr; type: functional, organism-based; set-up: dose 41.63 mg/kg
# Method in brief: (§2)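 Male Swiss mice (18–20 g, six weeks old) given the test substance or vehicle ([…]) by gavage as a 3 mM solution (1.5 µmol/mouse). Aortic blood was collected into heparinized tubes at 0.5–48 h and centrifuged at 13000g for 10 min. Plasma was stored at -22 °C and analysed by HPLC. Three mice were used per time point, in triplicate. Values were not corrected for recovery.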
# Mus musculus [17] = assay: In Vivo detection of total AZT in Mice plasma after oral administration of 41.63 mg/kg after 1 hr; type: functional, organism-based; set-up: dose 41.63 mg/kg; method in brief: as §2
# Mus musculus [18] = assay: In Vivo detection of total AZT in Mice plasma after oral administration of 41.63 mg/kg after 4 hr; type: functional, organism-based; set-up: dose 41.63 mg/kg; method in brief: as §2
# Mus musculus [19] = assay: In Vivo detection in Mice brains after oral administration of 41.63 mg/kg detected in the form of AZT 5`-P after 4 hr; type: functional
# Mus musculus [20] = assay: In Vivo detection in Mice brains after oral administration of 41.63 mg/kg detected in the form of AZT 5`-P after 0.5 hr; type: functional
# Mus musculus [21] = assay: In Vivo detection in Mice brains after oral administration of 58.33 mg/kg detected in the form of AZT 5`-P after 8 hr; type: functional
# Mus musculus [22] = assay: In Vivo detection in Mice brains after oral administration of 58.33 mg/kg detected in the form of AZT after 24 hr; type: functional
# Mus musculus [23] = assay: In Vivo detection of total AZT in Mice brains after oral administration of 58.33 mg/kg after 48 hr; type: functional; method in brief: as §1
# Mus musculus [24] = assay: In Vivo detection in Mice plasma after oral administration of 58.33 mg/kg detected in the form of AZT phosphodiester 3 after 1 hr; type: functional, organism-based; set-up: dose 58.33 mg/kg; method in brief: as §2
# Mus musculus [25] = assay: In Vivo detection in Mice brains after oral administration of 58.33 mg/kg detected in the form of AZT after 0.5 hr; type: functional
# Mus musculus [26] = assay: In Vivo detection of total AZT in Mice plasma after oral administration of 58.33 mg/kg after 2 hr; type: functional, organism-based; set-up: dose 58.33 mg/kg; method in brief: as §2
# Mus musculus [27] = assay: In Vivo detection of total AZT in Mice brains after oral administration of 58.33 mg/kg after 8 hr; type: functional; method in brief: as §1
# Mus musculus [28] = assay: In Vivo detection in Mice plasma after oral administration of 58.33 mg/kg detected in the form of AZT phosphodiester 3 after 8 hr; type: functional, organism-based; set-up: dose 58.33 mg/kg; method in brief: as §2
# Mus musculus [29] = assay: In Vivo detection in Mice brains after oral administration of 58.33 mg/kg detected in the form of AZT 5`-P after 24 hr; type: functional
# Mus musculus [30] = assay: In Vivo detection in Mice plasma after oral administration of 58.33 mg/kg detected in the form of AZT phosphodiester 3 after 2 hr; type: functional, organism-based; set-up: dose 58.33 mg/kg; method in brief: as §2
# Mus musculus [31] = assay: In Vivo detection in Mice plasma after oral administration of 58.33 mg/kg detected in the form of AZT phosphodiester 3 after 4 hr; type: functional, organism-based; set-up: dose 58.33 mg/kg; method in brief: as §2
# Mus musculus [32] = assay: In Vivo detection in Mice brains after oral administration of 58.33 mg/kg detected in the form of AZT phosphodiester 2 after 0.5 hr; type: functional
# Mus musculus [33] = assay: In Vivo detection in Mice brains after oral administration of 58.33 mg/kg detected in the form of AZT 5`-P after 48 hr; type: functional
# Mus musculus [34] = assay: In Vivo detection in Mice brains after oral administration of 58.33 mg/kg detected in the form of AZT phosphodiester 2 after 2 hr; type: functional
# Mus musculus [35] = assay: In Vivo detection in Mice plasma after oral administration of 58.33 mg/kg detected in the form of AZT after 4 hr; type: functional, organism-based; set-up: dose 58.33 mg/kg
# Mus musculus [36] = assay: In Vivo detection of total AZT in Mice brains after oral administration of 58.33 mg/kg after 2 hr; type: functional; method in brief: as §1
# Mus musculus [37] = assay: In Vivo detection in Mice plasma after oral administration of 58.33 mg/kg detected in the form of AZT after 8 hr; type: functional, organism-based; set-up: dose 58.33 mg/kg; method in brief: as §2
# Mus musculus [38] = assay: In Vivo detection in Mice plasma after oral administration of 58.33 mg/kg detected in the form of AZT phosphodiester 2 after 8 hr; type: functional, organism-based; set-up: dose 58.33 mg/kg; method in brief: as §2
# Mus musculus [39] = assay: In Vivo detection in Mice plasma after oral administration of 58.33 mg/kg detected in the form of AZT after 2 hr; type: functional, organism-based; set-up: dose 58.33 mg/kg
# Mus musculus [40] = assay: In Vivo detection in Mice brains after oral administration of 58.33 mg/kg detected in the form of AZT phosphodiester 2 after 48 hr; type: functional
smiles,measurement,setting,value
Cc1cn([C@H]2C[C@H](N=[N+]=[N-])[C@@H](COP(=O)(O)OCCO[C@H]3O[C@H](CO)[C@@H](O)[C@H](O)[C@@H]3O)O2)c(=O)[nH]c1=O,Brain content,Mus musculus [1],1.8 nmol/g
same,Plasma content,Mus musculus [2],0 nM ml-1
same,Brain content,Mus musculus [3],0.8 nmol/g
same,Plasma content,Mus musculus [4],5.2 nM ml-1
same,Brain content,Mus musculus [5],79.3 nmol/g
same,Brain content,Mus musculus [6],8.9 nmol/g
same,Plasma content,Mus musculus [7],0 nM ml-1
same,Plasma content,Mus musculus [8],0 nM ml-1
same,Brain content,Mus musculus [9],0.9 nmol/g
same,Brain content,Mus musculus [10],61.8 nM ml-1
same,Brain content,Mus musculus [11],16.5 nM ml-1
same,Plasma content,Mus musculus [12],26.8 nM ml-1
same,Brain content,Mus musculus [13],26.2 nM ml-1
same,Plasma content,Mus musculus [14],17.9 nM ml-1
same,Brain content,Mus musculus [15],48.5 nmol/g
same,Plasma content,Mus musculus [16],19.7 nM ml-1
same,Plasma content,Mus musculus [17],43.5 nM ml-1
same,Plasma content,Mus musculus [18],6.7 nM ml-1
same,Brain content,Mus musculus [19],59.3 nmol/g
same,Brain content,Mus musculus [20],31 nmol/g
CCCCCCCCCCCCCCCCOP(=O)(OCCO[C@H]1O[C@H](CO)[C@@H](O)[C@H](O)[C@@H]1O)OCC1OC(n2cc(C)c(=O)[nH]c2=O)CC1N=[N+]=[N-] (stereo not given in full),Brain content,Mus musculus [21],106 nmol/g
same,Brain content,Mus musculus [22],1.4 nmol/g
same,Brain content,Mus musculus [23],63.5 nM ml-1
same,Plasma content,Mus musculus [24],0 nM ml-1
same,Brain content,Mus musculus [25],1.5 nmol/g
same,Plasma content,Mus musculus [26],5.4 nM ml-1
same,Brain content,Mus musculus [27],113 nmol/g
same,Plasma content,Mus musculus [28],0 nM ml-1
same,Brain content,Mus musculus [29],81.3 nmol/g
same,Plasma content,Mus musculus [30],0 nM ml-1
same,Plasma content,Mus musculus [31],0 nM ml-1
same,Brain content,Mus musculus [32],0.3 nmol/g
same,Brain content,Mus musculus [33],58.6 nmol/g
same,Brain content,Mus musculus [34],5.2 nmol/g
same,Plasma content,Mus musculus [35],2.3 nM ml-1
same,Brain content,Mus musculus [36],140.8 nM ml-1
same,Plasma content,Mus musculus [37],8.6 nM ml-1
same,Plasma content,Mus musculus [38],0 nM ml-1
same,Plasma content,Mus musculus [39],1.4 nM ml-1
same,Brain content,Mus musculus [40],3.8 nmol/g
